# The list is a sample of the results.
# Apaf1 activ – activators of human Apaf-1 apoptosome, primary screen, biochemical, DEVD-Rh110 fluorescence, uHTS; Apaf-1 apoptosome caspase-3 activation; hits give low values; activity change, negative = activation, % at 20 µM; hit rate 0.31% among 330,000;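 active = activity change at or below -40% at 20 µM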
#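 Material: reconstituted apoptosome of Apaf-1, cytochrome c, caspase-9, procaspase-3; times: 30 min preincubation, 50 min reaction, room temperature; measured by: fluorescence, 540 nm emission, 480 nm excitation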
# Rh110 act interf – Rh110 fluorescence interference by putative Apaf-1 activators, confirmation, artefact control for Apaf-1 activator project, biochemical, 20 µM; shares compounds with Apaf1 activ; quenched caspase reaction, Ex480/Em540; fluorescence interference (activity change), % at 20 µM, hits read low; 980 tested, under 10 active; AID 504616, 2011;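 active = mean activity change at or below -40% when tested at 20 µM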
# Apaf-1 act conf2 – Apaf-1 activators, single-dose retest, confirmation, biochemical, fluorescence, DEVD-Rh110, 20 µM. shares compounds with Apaf1 activ. reconstituted apoptosome caspase-3 activity; hits give low values. activity change, negative = activation, % at 20 µM. hit rate 5% among 980;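 active = mean activity change at or below -40%, meaning activation of 40% or more, at 20 µM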
# Apaf1 act interf – fluorescence interference of Apaf-1 activator hits, dose response, artefact control for Apaf-1 activator project | EC50, µM | 55 tested, under 10 active | fluorescence interference counterscreen, Apaf-1 activator assay | AID 588592, 2011 | shares compounds with Apaf1 activ; call rule not given here
# An asterisk follows results filed as active; x = no result shown.
SMILES,Apaf1 activ,Rh110 act interf,Apaf-1 act conf2,others
CN(C)C=Nc1c(Br)cc(Br)c2nonc12,43,x,x,
CSCCC(NC(=O)c1ccco1)C(=O)N1CCCC(C(F)(F)F)C1 (stereo not given),-394*,-7,27,
CCCCCCCCCn1c2c(c(=N)c3c1CCC3)CCCC2,51,x,x,
CCN1CCN(CCNC(=O)c2cn(C(C)c3ccccc3F)nn2)CC1 (stereo not given),-78*,8,16,
Cc1ccc(-c2nnc(CSc3nnc(COc4cccc5ccccc45)n3-c3ccccc3)o2)cc1,44,x,x,
C#CCOCCOCCOCCNc1nc(N2CCN(C(=O)CCCCCCCCCCNC(=O)[C@H](CO)n3cc(CCCSC)nn3)CC2)nc(N2CCN(C(=O)CCCCCCCCCCNC(=O)[C@H](CCCCN)n3cc(C[C@@H](C)CC)nn3)CC2)n1,68,x,x,
COc1ccc(S(=O)(=O)NNC(=O)c2cc3c4ccccc4n(C)c3s2)cc1,-407*,-3,14,
CN1C(=O)CC(Nc2cccc3cccc(N)c23)C1=O (stereo not given),54,x,x,
O=C(c1ccc(F)cc1)[C@@H]1[C@@H](C(=O)c2ccccc2)[C@@]2(C(=O)Nc3ccccc32)[C@H]2c3ccccc3C=CN12,73,x,x,
CCCCCCCCCCCCN1[C@@H](CC(=O)O)c2cc(C(F)(F)F)ccc2S1(=O)=O,41,x,x,
CCN(CC)CCNC(=O)c1ccc(NC(=O)C2CC(=O)N(CCc3ccc(OC)c(OC)c3)C2)cc1 (stereo not given),47,x,x,
CC(C)(C)NC[C@H](O)COc1nsnc1N1CCOCC1,-3,x,x,
Cc1ccc(C(=O)N/N=C/c2ccc(-c3ccc(Br)cc3[N+](=O)[O-])o2)o1,42,x,x,
CC1Cc2ccccc2N1CC(=O)Nc1ccc(S(=O)(=O)N(C)C)cc1 (stereo not given),-444*,57,17,
CCOc1cc(/C=C/C(=O)Nc2ccc(C(=O)NCCN(CC)CC)cc2)ccc1OCC(C)C,47,x,x,Apaf1 act interf=>100
COc1cc(OC)c(C2CC(=O)N3CN(c4ccccc4C)CSC3=C2C#N)cc1OC (stereo not given),66,x,x,
CN(C)CCn1c2c(c(SCC(=O)Nc3ccc4c(c3)OCCO4)nc1=O)CCCC2,-62*,-6,5,
CC(NC(=O)Nc1ccc(F)cc1)c1ccc2c(c1)OCO2 (stereo not given),-71*,21,0,
O=C1CSC(c2cccnc2)N1CC1CC1 (stereo not given),-112*,1,13,
O=C1Nc2ccccc2Nc2ccc([N+](=O)[O-])cc21,43,x,x,
CC(C)(C)c1ccc(OCCOc2ccc(C(C)(C)C)cc2NC=O)c(NC=O)c1,41,x,x,
Cc1nc2ccc3nc(NC(=O)c4ccc(S(=O)(=O)N5CCOCC5)cc4)sc3c2s1,-80*,-7,-21,
COc1ccc(C[C@H]2CN3C(=NC[C@@H]3C(C)C)N2CCNC(=O)c2ccc(C)c(Br)c2)cc1,47,x,x,
CN1CCN(c2ccc(NC(=O)c3cc(S(N)(=O)=O)ccc3N3CCOCC3)cc2)CC1,40,x,x,
O=C(Nc1ccccc1)N1CCC(C(=O)N2CCN(S(=O)(=O)c3cccc(F)c3)CC2)CC1,-51*,9,9,
SMILES,Apaf1 activ,Rh110 act interf,Apaf-1 act conf2,others
O=c1[nH]c(Nc2ccccc2)cc2ccccc12,96,x,x,
c1ccc(-c2cn3nc4c(nc3n2)CCCC4)cc1,57,x,x,
Nc1ccc(N)c(C(=O)O)c1,67,x,x,
COc1ccc(C(CNC(=O)c2cccc(NS(=O)(=O)c3ccc(C)c(F)c3)c2)N(C)C)cc1 (stereo not given),52,x,x,
COc1cc(OC)cc(-c2sc3ccc(OC)cc3c2-c2ccc(OCCN3CCCCC3)cc2)c1,60,x,x,
CC(NC(=O)c1ccccc1Cl)C(=O)O (stereo not given),-532*,-1,3,
O=C1c2ccccc2N[C@@H]2C=CC[C@@H]2N1O,-56*,-9,9,
O=C(NC(=S)Nc1ccccc1C(F)(F)F)c1ccccc1F,-244*,14,17,
COc1ccc(-c2nc3nc(C)c(Cc4ccccc4)c(=O)n3[nH]2)cc1,49,x,x,Apaf1 act interf=>100
CC1CCN(C2=C(NS(=O)(=O)c3ccc(Br)cc3)C(=O)c3ccccc3C2=O)CC1,54,x,x,
O=C(NCCCO)Nc1ccc2nc(-c3ccco3)c(-c3ccco3)nc2c1,57,x,x,
Cc1ccc(NC(=O)N(CCC#N)Cc2ccccc2)cc1,-471*,-13,2,
O=C(Nc1nc(-c2ccccc2)cs1)c1ccc(N2CCOCC2)c([N+](=O)[O-])c1,-46*,-4,7,
O=c1[nH]c(C2CCCN(S(=O)(=O)c3ccccc3F)C2)nc2c1nnn2Cc1ccccc1Cl (stereo not given),41,x,x,
Cc1cccc(C(=O)N/C(=C\c2ccco2)C(=O)N2CCCC2)c1,-134*,1,4,
COC(=O)C1=C(C)N(Cc2ccccc2)C(=NCc2cccc(Cl)c2)N[C@H]1c1ccccc1,56,x,x,
NCCCS(=O)(=O)O,-4,x,x,
COc1ccc(-c2cc3c(nn2)-c2ccccc2C3=O)cc1,77,x,x,
CCOC(=O)C1(Cc2ccccc2C)CCCN(C(=O)c2ccc3nccnc3c2)C1 (stereo not given),-330*,12,14,
Nc1ccc(Br)c2cccnc12,85,x,x,
Cc1noc(C)c1C(=O)OC(C(=O)NC1CCCC1)c1ccc(F)cc1 (stereo not given),-52*,7,5,
Cc1cc(SCC(=O)OC(C)C(=O)N(C)c2ccccc2)nc2ccccc12 (stereo not given),-324*,-1,8,
O=C(COc1ccccc1)N1CCN=C1SCc1ccc(F)cc1,56,x,x,
O=C(NC1=C(Nc2ccc(F)cc2)C(=O)c2ccccc2C1=O)c1ccc(Cl)cc1,70,x,x,
Cc1[nH]n(-c2ccccc2)c(=O)c1C(=O)c1ccccc1,61,x,x,
SMILES,Apaf1 activ,Rh110 act interf,Apaf-1 act conf2,others
COc1ccc(-n2nc(C(=O)NCC(=O)NC3CCCCCC3)c3ccccc3c2=O)c(OC)c1,48,x,x,
CCCCn1c(NC(C)=O)c(C#N)c2nc3ccccc3nc21,84,x,x,
CCOC(=O)Nc1ccc(NCc2ccc(F)cc2)nc1N,96,x,x,
CC1CCCC(NC(=O)COC(=O)CCC(=O)c2cccs2)C1C (stereo not given),-273*,0,12,
N#Cc1nc(-c2ccco2)oc1N1CCc2ccccc2C1,52,x,x,
C#CCOCCOCCOCCNc1nc(N2CCN(C(=O)CCCCCCCCCCNC(=O)[C@@H](CCSC)n3cc(CCO)nn3)CC2)nc(N2CCN(C(=O)CCCCCCCCCCNC(=O)[C@H](CCCN=C(N)N)n3cc(C[C@@H](C)CC)nn3)CC2)n1,62,x,x,
CCCCCc1cc(=O)oc2c(C(CCN3CCCC(C)C3)c3ccc(OC)cc3)c(OC)cc(OC)c12 (stereo not given),66,x,x,
CC12COC3(P(=O)(c4ccccc4)c4ccccc4)CC1CCC23CP(=O)(c1ccccc1)c1ccccc1 (stereo not given),41,x,x,
CCOC(=O)C(C(=O)OCC)c1cc(Br)c2noc3c2c1C(=O)c1ccccc1-3,89,x,x,
Cc1c(C=O)c(Cl)n(C)c(=O)c1C#N,97,x,x,
COc1ccc(/C=N/NC(=O)c2ccc(CSc3nncn3C)cc2)cc1OC,-192*,3,-1,
